≈ marks a conversion by molar mass, not a printed value. Entries after “also recorded” stand apart in the source; their conditions may differ.
What was measured:
[1] = system: S. aureus Newman; assay: Membrane potential by flow cytometry with DiOC2; type: cell-based, Staphylococcus aureus; details: 10 μM, 30 min, DiOC2(3)
Procedure, shortened: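 Exponential-phase S. aureus Newman (OD600 ≈ 0.3, Mueller-Hinton II broth) treated with test compound at 100, 10 or 1 μM for 30 min at 37°C. Cells stained 5 min with 30 μM DiOC2(3) and run on flow cytometry (10,000 events, 488 nm excitation, green and red emission). Red/green fluorescence ratio histograms compared. CCCP was the positive control; at least two independent samples.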

[2] = system: Vero cells (kidney epithelial cells; ATCC CCL-81); assay: Cytotoxicity, CellTiter-Glo viability; type: cell-based; details: for Selectivity index: Cytotox IC50/MIC against methicillin-susceptible S. aureus Newman
Procedure, shortened: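 Vero kidney epithelial cells exposed 72 h to test compound (final 200–0.1 μg/ml in DMEM; diluted from 10 mg/ml DMSO stocks). Viability read by CellTiter-Glo luminescence. IC50 is the concentration giving 50% viability loss, from curve fitting. Selectivity index is the cytotoxic IC50 divided by the MIC against S. aureus Newman.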

[3] = system: Bacillus subtilis ATCC 23857; assay: MIC, microbroth dilution, Bacillus subtilis; type: cell-based; details: Bacillus subtilis, ATCC23857, read-out: MIC against Gram-positive bacteria, BS
Procedure, shortened: (§1)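 CLSI microbroth dilution in Mueller-Hinton broth. Test compound at final 200–0.1 μg/ml, diluted from 10 mg/ml DMSO stocks. Plates incubated 18–20 h. MIC is the lowest concentration preventing visible growth.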

[4] = system: Bacillus anthracis sterne; assay: microbe, parasite or virus in culture; type: cell-based; details: Bacillus anthracis, read-out: MIC against Gram-positive bacteria, BA
[5] = system: Clostridium difficile BAA 1803; assay: MIC, microbroth dilution, anaerobic, Clostridium difficile; type: cell-based; details: for MIC: Clostridioides difficile, BAA1803, 24 h, read-out: MIC against Gram-positive bacteria, CD, Clostridium difficile BAA 1803, Brain-heart infusion broth, 24 h, anaerobic
[6] = system: Streptococcus pneumoniae R6; assay: MIC, microbroth dilution, Streptococcus pneumoniae; type: cell-based; details: Streptococcus pneumoniae, R6, read-out: MIC against Gram-positive bacteria, SPn
Procedure, shortened: as §1

[7] = system: panel of clinical relevant Gram-positive pathogens; assay: MIC, statements over the Gram-positive panel; type: cell-based; details: for MIC: read-out: MIC over the Gram-positive panel
[8] = system: Enterococcus faecalis ATCC 33186; assay: MIC, microbroth dilution, Enterococcus faecalis; type: cell-based; details: Enterococcus faecalis, ATCC33186, read-out: MIC against Gram-positive bacteria, EF, Enterococcus faecalis ATCC 33186; Mueller-Hinton broth, 18–20 h
[9] = system: methicillin-resistant Staphylococcus aureus N315; assay: MIC, microbroth dilution, MRSA; type: cell-based; details: Staphylococcus aureus, MRSA, read-out: MIC against Gram-positive bacteria, MRSA
Procedure, shortened: as §1

[10] = system: Streptococcus pyogenes ATCC 700294; assay: MIC, microbroth dilution, Streptococcus pyogenes; type: cell-based; details: Streptococcus pyogenes, ATCC700294, read-out: MIC against Gram-positive bacteria, SP
[11] = system: S. aureus Newman; assay: Membrane permeability by flow cytometry with propidium iodide; type: cell-based, Staphylococcus aureus; details: 10 μM, 30 min, concentrations causing dissipation of the membrane potential
Procedure, shortened: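 S. aureus Newman grown in Mueller-Hinton II broth to OD600 ≈ 0.3 and exposed to test compound at 10 μM for 30 min. Propidium iodide (10 μM) added for 10 min in the dark. Flow cytometry: 10,000 events, 488 nm excitation, red fluorescence; event histograms compared. Thioridazine at 100 μg/mL served as positive control.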

[12] = system: methicillin-susceptible Staphylococcus aureus Newman; assay: MIC, microbroth dilution, MSSA; type: cell-based; details: for fold improvement in activity over reutericyclin: S. aureus, strain not given; for MIC against Gram-positive bacteria, MSSA: S. aureus Newman, 18–20 h
Procedure, shortened: as §1

SMILES	dissipation of the membrane potential [1]	Selectivity index [2]	MIC [3] [µg/mL]	MIC [4] [µg/mL]	MIC [5] [µg/mL]	MIC [6] [µg/mL]	fold less active than reutericyclin ([7]; Gram-positive panel (most bacteria)) [fold]	MIC [8] [µg/mL]	MIC [9] [µg/mL]	MIC [10] [µg/mL]	fold better activity than 3 throughout the panel ([7]; Gram-positive panel, compared to 3) [fold]	fold improvement in activity over reutericyclin ([5]; C. difficile) [fold]	physical integrity of the S. aureus membrane (propidium iodide uptake) [11]	MIC [7] [µg/mL]	fold improvement in activity over reutericyclin [12] [fold]	MIC against Gram-positive bacteria, MSSA [12] [µg/mL]	Cytotox IC50 ([2]; Vero kidney cells, 72 h, 50% reduction of viability) [µg/mL]
N#CC(C#N)=NNc1cccc(Cl)c1 [CCCP, carbonyl cyanide m-chlorophenyl hydrazone, reference compound]	complete dissipation of the membrane potential																
CCCCC(=O)N1C(=O)/C(=C(/C)O)C(=O)C1CC(C)C (stereo not shown) [Compound 3, (Z)-3-(1-hydroxyethylidene)-5-isobutyl-1-pentanoylpyrrolidine-2,4-dione]		1	100 (≈ 355 µM)	> 200	16 (≈ 56.9 µM)	6.25 (≈ 22.2 µM)	≥ 32	50 (≈ 178 µM)	12.5 (≈ 44.4 µM)	12.5 (≈ 44.4 µM)							
C/C(O)=C1\C(=O)C(CC(C)C)N(C(=O)C=Cc2ccccc2)C1=O (stereo not shown) [Compound 4, (Z)-1-cinnamoyl-3-(1-hydroxyethylidene)-5-isobutylpyrrolidine-2,4-dione]		2	25 (≈ 76.4 µM)	> 200	8 (≈ 24.4 µM)	3.13 (≈ 9.56 µM)		12.5 (≈ 38.2 µM)	1.6 (≈ 4.89 µM)	25 (≈ 76.4 µM)	≤ 8						
CCCCCCC/C=C/C(=O)N1C(=O)/C(=C(\O)CCCC)C(=O)C1CC(C)C (stereo not shown) [Compound 6, (Z)-1-((E)-dec-2-enoyl)-3-(1-hydroxypentylidene)-5-isobutylpyrrolidine-2,4-dione]	slightly lower than reutericyclin; also recorded: did not rapidly dissipate the membrane potential	>58	0.39 (≈ 0.996 µM)	0.39 (≈ 0.996 µM)	< 0.03	3.13 (≈ 7.99 µM)		0.2 (≈ 0.511 µM)	< 0.1	3.13 (≈ 7.99 µM)		> 3	did not disrupt the physical integrity	< 1	> 4		
CCCCCCC/C=C/C(=O)N1C(=O)/C(=C(\O)c2ccccc2)C(=O)C1CC(C)C (stereo not shown) [Compound 7, (Z)-1-((E)-dec-2-enoyl)-3-(hydroxy(phenyl)methylene)-5-isobutylpyrrolidine-2,4-dione]		>125	0.78 (≈ 1.9 µM)	> 200	0.75 (≈ 1.82 µM)	12.5 (≈ 30.4 µM)		0.39 (≈ 0.948 µM)	< 0.1	12.5 (≈ 30.4 µM)				< 1		<0.1	
CCCCCCC/C=C/C(=O)N1C(=O)/C(=C(\O)c2ccncc2)C(=O)C1CC(C)C (stereo not shown) [Compound 8, (Z)-1-((E)-dec-2-enoyl)-3-(hydroxy(pyridin-4-yl)methylene)-5-isobutylpyrrolidine-2,4-dione]		5	100 (≈ 242 µM)	50 (≈ 121 µM)	0.5 (≈ 1.21 µM)	25 (≈ 60.6 µM)		50 (≈ 121 µM)	12.5 (≈ 30.3 µM)	100 (≈ 242 µM)							
CCCCCCC/C=C/C(=O)N1C(=O)/C(=C(\O)C2CCNCC2)C(=O)C1CC(C)C (stereo not shown) [Compound 9, (Z)-1-((E)-dec-2-enoyl)-3-(hydroxy(piperidin-4-yl)methylene)-5-isobutylpyrrolidine-2,4-dione]	reduced their ability to dissipate the membrane potential	2	12.5 (≈ 29.9 µM)	12.5 (≈ 29.9 µM)	8 (≈ 19.1 µM)	50 (≈ 119 µM)		50 (≈ 119 µM)	50 (≈ 119 µM)	100 (≈ 239 µM)							
CCCCCCC/C=C/C(=O)N1C(=O)/C(=C(\O)c2ccc(OCOCCOC)cc2)C(=O)C1CC(C)C (stereo not shown) [Compound 11, (Z)-1-((E)-dec-2-enoyl)-3-(hydroxy(4-((2-methoxyethoxy)methoxy)phenyl)methylene)-5-isobutylpyrrolidine-2,4-dione]		25	1.56 (≈ 3.03 µM)	0.2 (≈ 0.388 µM)	0.25 (≈ 0.485 µM)	12.5 (≈ 24.2 µM)		0.78 (≈ 1.51 µM)	0.2 (≈ 0.388 µM)	25 (≈ 48.5 µM)							
CCCCCCC/C=C/C(=O)N1C(=O)/C(=C(\O)c2ccc(O)cc2)C(=O)C1CC(C)C (stereo not shown) [Compound 12, (Z)-1-((E)-dec-2-enoyl)-3-(hydroxy(4-hydroxyphenyl)methylene)-5-isobutylpyrrolidine-2,4-dione]		9	3.13 (≈ 7.32 µM)	0.78 (≈ 1.82 µM)	2 (≈ 4.68 µM)	50 (≈ 117 µM)		12.5 (≈ 29.2 µM)	6.25 (≈ 14.6 µM)	50 (≈ 117 µM)							
CCCCCCC/C=C/C(=O)N1CC(=O)/C(=C(\C)O)C1=O [Compound 14, (Z)-1-((E)-dec-2-enoyl)-3-(1-hydroxyethylidene)pyrrolidine-2,4-dione]		3	12.5 (≈ 42.6 µM)	1.56 (≈ 5.32 µM)	2 (≈ 6.82 µM)	12.5 (≈ 42.6 µM)		6.25 (≈ 21.3 µM)	3.2 (≈ 10.9 µM)	50 (≈ 170 µM)							
CCCCCCC/C=C/C(=O)N1C(=O)/C(=C(/C)O)C(=O)C1CO (stereo not shown) [Compound 15, (Z)-1-((E)-dec-2-enoyl)-3-(1-hydroxyethylidene)-5-(hydroxymethyl)pyrrolidine-2,4-dione]		1	200 (≈ 618 µM)	> 200	64 (≈ 198 µM)	100 (≈ 309 µM)		100 (≈ 309 µM)	> 200	50 (≈ 155 µM)							
CCCCCCC/C=C/C(=O)N1C(=O)/C(=C(/C)O)C(=O)C1CCC(=O)O (stereo not shown) [Compound 16, 3-((Z)-1-((E)-dec-2-enoyl)-4-(1-hydroxyethylidene)-3,5-dioxopyrrolidin-2-yl)propanoic acid]		1	50 (≈ 137 µM)	> 200	> 64	25 (≈ 68.4 µM)		25 (≈ 68.4 µM)	> 200	50 (≈ 137 µM)							
CCCCCCC/C=C/C(=O)N1C(=O)/C(=C(/C)O)C(=O)C1CCCCN (stereo not shown) [Compound 17, (Z)-5-(4-aminobutyl)-1-((E)-dec-2-enoyl)-3-(1-hydroxyethylidene)pyrrolidine-2,4-dione]	reduced their ability to dissipate the membrane potential	1	> 200	> 200	> 64	> 200		50 (≈ 137 µM)	200 (≈ 549 µM)	> 200							
CCCCCCC/C=C/C(=O)N1C(=O)/C(=C(/C)O)C(=O)C1Cc1ccc(O)cc1 (stereo not shown) [Compound 19, (Z)-1-((E)-dec-2-enoyl)-5-(4-hydroxybenzyl)-3-(1-hydroxyethylidene)pyrrolidine-2,4-dione]		2	50 (≈ 125 µM)	200 (≈ 501 µM)	32 (≈ 80.1 µM)	25 (≈ 62.6 µM)		50 (≈ 125 µM)	25 (≈ 62.6 µM)	50 (≈ 125 µM)							93.53
CCCCCCC/C=C/C(=O)N1C(=O)/C(=C(/C)O)C(=O)C1Cc1ccc(OC(C)(C)C)cc1 (stereo not shown) [Compound 20, (Z)-5-(4-(tert-butoxy)benzyl)-1-((E)-dec-2-enoyl)-3-(1-hydroxyethylidene)pyrrolidine-2,4-dione]		>115	1.56 (≈ 3.42 µM)	200 (≈ 439 µM)	0.25 (≈ 0.549 µM)	6.25 (≈ 13.7 µM)		0.78 (≈ 1.71 µM)	< 0.1	12.5 (≈ 27.4 µM)					> 4	<0.1	

Source: article PMC4894453 (Scientific Reports, 2014)
